Active and inactive are the calls of the source. The rule behind the calls is not given here.
How the values were obtained:
MCF7 [1] = experiment: Decrease in cyclin B level in human MCF7 cells at 4 uM after 24 hrs by immunoblot analysis; assay type: functional; parameters: scale not given: the % may be the effect or the level left
Method in brief: (§1)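 MCF-7 cells incubated with or without compound for 24 h at 37 °C. Lysates made in Tris/NaCl/EDTA/NP-40/deoxycholate buffer containing PMSF, DTT, NaF and vanadate. 10-20 µg protein run on 8 or 10% SDS-PAGE and blotted to nitrocellulose. Probed with antibodies to each regulatory protein; actin antibody served as loading control.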

MCF7 [2] = experiment: Decrease in CDK1 level in human MCF7 cells at 7.5 uM after 24 hrs by immunoblot analysis; assay type: functional; parameters: scale not given: the % may be the effect or the level left; method in brief: as §1
MCF7 [3] = experiment: Decrease in cyclin D1 level in human MCF7 cells at 7.5 to 10 uM after 24 hrs by immunoblot analysis; assay type: functional; parameters: scale not given: the % may be the effect or the level left; method in brief: as §1
MCF7 [4] = experiment: Increase in cyclin E level in human MCF7 cells at >2 uM after 24 hrs by immunoblot analysis; assay type: functional; method in brief: as §1
MCF7 [5] = experiment: Cell cycle arrest in human MCF7 cells assessed as accumulation at G1 phase after 24 hrs by flow cytometry; assay type: functional, cell-based
Method in brief: (§2)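 MCF-7 cells in 6-well plates, exposed to compound for 24 h at 37 °C, then pulse-labelled with 10 µM bromodeoxyuridine for 30 min. Cells trypsinized, fixed in 80% methanol at -20 °C, acid-denatured and permeabilized, stained with anti-BrdU-FITC, counterstained with propidium iodide and run on flow cytometry. S-phase percentage taken from the propidium iodide histogram.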

MCF7 [6] = experiment: Cell cycle arrest in human MCF7 cells assessed as accumulation at S phase at 3 uM after 24 hrs by flow cytometry; assay type: functional; method in brief: as §2
[7] = target: Cyclin-dependent kinase 1/cyclin B1 (Homo sapiens, UniProt P06493); experiment: Inhibition of CDK1/Cyclin B1 expressed in Sf9 cells-baculovirus system assessed as retinoblastoma susceptibility gene product phosphorylation
Chain of Cyclin-dependent kinase 1/cyclin B1 (P06493 whole entry): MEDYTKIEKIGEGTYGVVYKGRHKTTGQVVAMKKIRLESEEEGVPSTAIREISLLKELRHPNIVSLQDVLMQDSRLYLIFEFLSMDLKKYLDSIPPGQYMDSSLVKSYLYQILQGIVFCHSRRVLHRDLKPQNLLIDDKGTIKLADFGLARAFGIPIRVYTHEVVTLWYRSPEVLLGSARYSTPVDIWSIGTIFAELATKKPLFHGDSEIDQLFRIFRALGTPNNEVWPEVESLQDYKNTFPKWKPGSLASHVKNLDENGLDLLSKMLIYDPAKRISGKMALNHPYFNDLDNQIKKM
Chain of Cyclin-dependent kinase 1/cyclin B1 (P14635 whole entry, further chain): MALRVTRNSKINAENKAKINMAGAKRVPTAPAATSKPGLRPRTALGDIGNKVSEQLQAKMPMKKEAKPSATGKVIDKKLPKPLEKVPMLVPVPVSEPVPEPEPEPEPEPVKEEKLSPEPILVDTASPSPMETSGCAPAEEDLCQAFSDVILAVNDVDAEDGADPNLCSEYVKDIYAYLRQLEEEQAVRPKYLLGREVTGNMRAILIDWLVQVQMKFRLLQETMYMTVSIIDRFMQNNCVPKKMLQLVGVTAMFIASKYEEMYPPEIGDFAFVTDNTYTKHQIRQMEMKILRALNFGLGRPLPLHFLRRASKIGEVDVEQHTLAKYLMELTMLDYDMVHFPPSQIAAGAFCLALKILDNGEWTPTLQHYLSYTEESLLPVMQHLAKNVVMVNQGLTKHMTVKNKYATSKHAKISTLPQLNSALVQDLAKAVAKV

[8] = target: T1, Retinoblastoma-associated protein (Homo sapiens) (UniProt P06400); experiment: Inhibition of retinoblastoma susceptibility gene product phosphorylation in human MCF7 cells after 24 hrs; assay type: cell-based
T1 sequence (whole entry): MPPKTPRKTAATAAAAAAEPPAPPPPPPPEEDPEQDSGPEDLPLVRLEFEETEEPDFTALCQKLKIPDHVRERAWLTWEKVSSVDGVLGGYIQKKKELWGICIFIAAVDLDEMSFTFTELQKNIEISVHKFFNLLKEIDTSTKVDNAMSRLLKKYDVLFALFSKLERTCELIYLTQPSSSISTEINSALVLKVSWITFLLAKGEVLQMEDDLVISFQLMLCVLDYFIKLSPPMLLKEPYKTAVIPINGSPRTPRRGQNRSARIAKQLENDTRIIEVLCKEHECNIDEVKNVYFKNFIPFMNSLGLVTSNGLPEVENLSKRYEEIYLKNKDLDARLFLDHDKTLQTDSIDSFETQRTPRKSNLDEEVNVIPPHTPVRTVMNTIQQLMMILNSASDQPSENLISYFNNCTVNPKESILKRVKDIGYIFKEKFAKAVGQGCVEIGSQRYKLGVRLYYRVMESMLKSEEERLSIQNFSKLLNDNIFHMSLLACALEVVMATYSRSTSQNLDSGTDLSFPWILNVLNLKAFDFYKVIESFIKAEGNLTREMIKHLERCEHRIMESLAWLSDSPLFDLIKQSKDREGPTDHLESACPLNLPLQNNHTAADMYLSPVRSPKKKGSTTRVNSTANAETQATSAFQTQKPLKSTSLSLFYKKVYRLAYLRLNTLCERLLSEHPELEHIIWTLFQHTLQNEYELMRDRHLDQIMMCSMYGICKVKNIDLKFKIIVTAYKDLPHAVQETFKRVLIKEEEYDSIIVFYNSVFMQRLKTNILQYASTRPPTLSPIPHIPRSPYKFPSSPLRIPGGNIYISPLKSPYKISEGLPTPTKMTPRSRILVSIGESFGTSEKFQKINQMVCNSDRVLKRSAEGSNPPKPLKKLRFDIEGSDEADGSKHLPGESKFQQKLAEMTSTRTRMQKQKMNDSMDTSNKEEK
Method in brief: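 MCF-7 cells exposed to compound for 24 h at 37 °C. Extracts separated by SDS-PAGE and immunoblotted with Rb antibody, with the phosphorylated pRB band followed. Also checked with an antibody specific for phospho-Ser807/811 pRB.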

MCF7 [9] = experiment: Cell cycle arrest in human MCF7 cells assessed as accumulation at S phase at 0.1 uM after 24 hrs by flow cytometry; assay type: functional; method in brief: as §2
MCF7 [10] = experiment: Antiproliferative activity against human MCF7 cells by SRB method; assay type: functional, cell-based
MCF7 [11] = experiment: Decrease in CDK2 level in human MCF7 cells at 7.5 uM after 24 hrs by immunoblot analysis; assay type: functional; parameters: scale not given: the % may be the effect or the level left; method in brief: as §1
[12] = target: Cyclin-dependent kinase 2 (Homo sapiens, UniProt P24941); experiment: Inhibition of CDK2/cyclin E expressed in Sf9 cells-baculovirus system assessed as retinoblastoma susceptibility gene product phosphorylation
[13] = target: Cyclin-dependent kinase 4/cyclin D1 (Homo sapiens, UniProt P11802); experiment: Inhibition of CDK4/cyclin D1 expressed in Sf9 cells-baculovirus system assessed as retinoblastoma susceptibility gene product phosphorylation
Chain of Cyclin-dependent kinase 4/cyclin D1 (P11802 whole entry): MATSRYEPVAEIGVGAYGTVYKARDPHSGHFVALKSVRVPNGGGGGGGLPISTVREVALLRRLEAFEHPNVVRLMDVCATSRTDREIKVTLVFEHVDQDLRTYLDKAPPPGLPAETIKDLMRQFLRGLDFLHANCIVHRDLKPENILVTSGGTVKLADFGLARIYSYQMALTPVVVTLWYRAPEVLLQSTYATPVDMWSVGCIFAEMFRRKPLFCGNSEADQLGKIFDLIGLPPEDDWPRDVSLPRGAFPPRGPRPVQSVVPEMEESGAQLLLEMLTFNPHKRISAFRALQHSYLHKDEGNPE
Chain of Cyclin-dependent kinase 4/cyclin D1 (P24385 whole entry, further chain): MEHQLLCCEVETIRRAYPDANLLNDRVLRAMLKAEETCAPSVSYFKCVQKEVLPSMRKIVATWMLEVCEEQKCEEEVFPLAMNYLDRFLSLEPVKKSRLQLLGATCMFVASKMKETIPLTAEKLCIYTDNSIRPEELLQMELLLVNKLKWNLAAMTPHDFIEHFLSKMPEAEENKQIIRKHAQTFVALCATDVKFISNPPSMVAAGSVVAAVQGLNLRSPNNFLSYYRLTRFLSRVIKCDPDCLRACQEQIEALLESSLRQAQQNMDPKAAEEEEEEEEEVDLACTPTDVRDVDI

MCF7 [14] = experiment: Decrease in p27 level in human MCF7 cells at 7.5 uM after 24 hrs by immunoblot analysis; assay type: functional; parameters: scale not given: the % may be the effect or the level left; method in brief: as §1
MCF7 [15] = experiment: Cell cycle arrest in human MCF7 cells assessed as accumulation at S phase at 0.3 uM after 24 hrs by flow cytometry; assay type: functional; method in brief: as §2
MCF7 [16] = experiment: Decrease in CDK4 level in human MCF7 cells at 7.5 to 10 uM after 24 hrs by immunoblot analysis; assay type: functional; parameters: scale not given: the % may be the effect or the level left; method in brief: as §1
MCF7 [17] = experiment: Cell cycle arrest in human MCF7 cells assessed as accumulation at S phase at 1 uM after 24 hrs by flow cytometry; assay type: functional; method in brief: as §2
HCT-116 = experiment: Antiproliferative activity against human HCT116 cells by SRB method; assay type: functional, cell-based

SMILES	Activity (MCF7 [1]) [%]	Activity (MCF7 [2]) [%]	Activity (MCF7 [3]) [%]	Activity (MCF7 [4]) [%]	Activity (MCF7 [5])	Activity (MCF7 [6]) [%]	IC50 [7] [µM]	Activity [8]	Activity (MCF7 [9]) [%]	IC50 (MCF7 [10]) [µM]	Activity (MCF7 [11]) [%]	IC50 [12] [µM]	IC50 [13] [µM]	Activity (MCF7 [14]) [%]	Activity (MCF7 [15]) [%]	Activity (MCF7 [16]) [%]	Activity (MCF7 [17]) [%]	IC50 (HCT-116) [µM]
O=C1NC(=O)c2ccc(Br)cc2/C1=C/Nc1ccc(CN2CCCCC2)cc1	60	40	85	5	Active	2	> 50	Dose-dependent effect	35	3.1	55	> 50	1.1	45	34	60	10	5
CN1CCN(c2ccc(N/C=C3\C(=O)NC(=O)c4ccc(Br)cc43)cc2)CC1					Active	3	> 50	Dose-dependent effect	37	3					32		16	3.1
